# Active and inactive are the calls of the source.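 The calls were made as follows, unless noted: active = a full or partial loss of lipid-probe fluorescence in the fish gall bladder, intestine or both, judged by eye; inactive = no fluorescence loss, or compound toxic to the fish.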
# Experiments:
# [1] = inhibitors of TNFa-induced NFkB p65 translocation, primary screen, imaging, HUVEC, MLSMR starter and 10KST1 sets (AID 438;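 active = inhibition above 20% together with a positive visual image hit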;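 also: compound added about 3h40 before a 20 min TNFalpha stimulation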;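 as to inhibition: signal is the nuclear over cytoplasmic p65 intensity ratio per well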); settings: HUVEC TNFa-induced p65 nuclear translocation; cell count: measured here: nuclei count (cytotoxicity indicator), at 2.08 µM; inhibition: at 2 µM, stronger effect = higher value, 0% TNFa-plus-vehicle, 100% no-TNFa wells
# [2] = inhibitors of E-selectin induction by TNFa, primary screen, imaging, HUVEC, immunofluorescence, MLSMR starter and 10KST1 sets (AID 487;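 active = visually confirmed hit in the image check and inhibition above 20%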;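 as to inhibition: signal is fraction of cell area covered by stained E-selectin grains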;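 as to nuclei count: 100% = median nuclei count of all wells on the same plate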); settings: HUVEC TNFalpha-induced E-selectin immunofluorescence imaging, at 2 µM; inhibition: stronger effect = higher value; nuclei count: measured here: cell number, toxicity
# [3] = DUSP6 inhibitors restoring Erk phosphorylation by chemical complementation, primary imaging in DUSP6-transfected HeLa (AID 609;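 active = compounds giving at least 50% inhibition in the cell-based MKP-3 phosphatase rescue imaging test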;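 as to inhibition: phospho-Erk level distribution per well compared with pooled transfected vehicle control wells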); settings: HeLa MKP-3 transfected, phospho-Erk imaging KS statistic, at 10 µM, cells stimulated with TPA for 15 min
# [4] = molecular target: Dual specificity protein phosphatase 6 (Homo sapiens) (UniProt Q16828); experiment: as above; settings: HeLa MKP-3 transfected, phospho-Erk imaging KS statistic; at 10 µM; stronger effect = higher value; cells stimulated with TPA for 15 min
# Dual specificity protein phosphatase 6 (Homo sapiens), sequence (Q16828 whole entry, looked up): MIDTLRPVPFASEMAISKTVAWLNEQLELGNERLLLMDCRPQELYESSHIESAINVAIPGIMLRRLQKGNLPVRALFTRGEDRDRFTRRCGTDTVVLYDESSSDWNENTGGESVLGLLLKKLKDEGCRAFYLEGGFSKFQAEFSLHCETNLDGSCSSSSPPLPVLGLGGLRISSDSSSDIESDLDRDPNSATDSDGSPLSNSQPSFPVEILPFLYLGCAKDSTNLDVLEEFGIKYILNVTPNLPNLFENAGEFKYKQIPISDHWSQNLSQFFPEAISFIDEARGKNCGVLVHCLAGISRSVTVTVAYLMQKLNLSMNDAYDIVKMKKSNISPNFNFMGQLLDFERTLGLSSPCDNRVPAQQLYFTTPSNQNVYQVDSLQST
# [5] = molecular target: Voltage-gated potassium channel subunit beta-2 (Rattus norvegicus) (UniProt P62483); experiment: KvBeta enzyme negative modulators, primary screen, biochemical, NADPH fluorescence (AID 622;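 active = fluorescence slope higher than the sample average by over 3 SD, cut at about -0.22 in these data, passing the limit was not always enough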;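 also: slope of raw intensity against log time taken from 70 to 1610 s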); settings: recombinant KvBeta, 4-cyanobenzaldehyde reduction, at 10 µM, stronger effect = higher value
# Voltage-gated potassium channel subunit beta-2 (Rattus norvegicus), sequence (P62483 whole entry, looked up): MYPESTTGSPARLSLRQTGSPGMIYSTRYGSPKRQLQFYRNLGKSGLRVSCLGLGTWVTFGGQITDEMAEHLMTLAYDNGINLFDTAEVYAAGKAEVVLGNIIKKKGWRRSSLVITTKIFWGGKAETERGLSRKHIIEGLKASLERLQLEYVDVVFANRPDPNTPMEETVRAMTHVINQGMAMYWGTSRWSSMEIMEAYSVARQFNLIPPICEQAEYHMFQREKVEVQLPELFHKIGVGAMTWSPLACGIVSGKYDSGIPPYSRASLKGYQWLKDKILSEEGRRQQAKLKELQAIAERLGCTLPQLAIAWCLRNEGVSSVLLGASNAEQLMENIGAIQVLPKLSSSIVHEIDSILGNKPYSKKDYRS
# [6] = molecular target: Voltage-gated potassium channel subunit beta-2 (Rattus norvegicus) (UniProt P62483); experiment: KvBeta positive modulators, primary screen, biochemical, NADPH fluorescence (AID 623;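 active = NADPH fluorescence slope more negative than the mean of all samples by about 3 SD, 99.7% confidence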;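 also: fluorescence intensity change per second fitted from 20 to 320 s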); settings: Recombinant KvBeta, NADPH fluorescence decrease slope, 10 min; at 10 µM; stronger effect = lower value
# [7] = molecular target: Alpha-2C adrenergic receptor (Homo sapiens) (UniProt P18825); experiment: modulators of alpha2C/GIRK thallium flux, primary screen, cell-based, HEK293 alpha2C/GIRK1/2 (AID 624;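 active = fluorescence slope after compound addition differing from the mean of all screened samples at 99.7% confidence, in either direction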;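 also: slope of fluorescence ratio to pre-addition baseline per second over 15 to 24 s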); settings: thallium flux BTC fluorescence, at 10 µM, actives lie on both sides
# Alpha-2C adrenergic receptor (Homo sapiens), sequence (P18825 whole entry, looked up): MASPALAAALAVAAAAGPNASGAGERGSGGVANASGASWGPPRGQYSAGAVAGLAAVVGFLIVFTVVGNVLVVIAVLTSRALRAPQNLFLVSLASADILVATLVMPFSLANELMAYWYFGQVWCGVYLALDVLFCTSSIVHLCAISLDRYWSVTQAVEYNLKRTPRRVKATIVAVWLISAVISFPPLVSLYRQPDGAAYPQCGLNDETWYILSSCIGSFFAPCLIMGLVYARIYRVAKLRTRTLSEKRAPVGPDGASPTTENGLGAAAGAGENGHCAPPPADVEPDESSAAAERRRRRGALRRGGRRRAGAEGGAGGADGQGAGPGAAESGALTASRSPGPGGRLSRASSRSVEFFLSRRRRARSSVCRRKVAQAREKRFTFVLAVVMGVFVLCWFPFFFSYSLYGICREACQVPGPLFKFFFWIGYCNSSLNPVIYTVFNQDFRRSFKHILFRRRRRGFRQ
# [8] = inhibitors of larval lipid processing in zebrafish, primary screen, whole organism, PED6 fluorescence, gall bladder and intestine (AID 686); settings: Zebrafish larvae PED6 lipid processing, fluorescence scoring; screened at 20 µM (by protocol);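 also: larvae 5 to 7 days old with five fish per well; signal comes from phospholipase A2 cleavage of quenched PED6 carried via bile; overnight exposure to compound and PED6 before scoring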
# Summary of the method: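 Also added: quenched phospholipase substrate PED6, 100 nM final, ingested by larvae; System: zebrafish larvae, 5-7 d; Quantity: 5 larvae per well; Compound: 20 µM single dose; Schedule: overnight compound and PED6 incubation; Read-out: visual per-well fluorescence inhibition score; Measured by: By-eye fluorescence microscopy; Medium: E3.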
# [9] = inhibitors of Chlamydomonas gravitaxis, primary screen, whole organism, Chlamydomonas reinhardtii, WT vs cilia-less mutant, absorbance, 96-well (AID 463189;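 active = inhibition at or above 50% relative to wild type and mutant plate controls; inactive = inhibition below 50%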;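 also: 0% = wild type cc124 cells in DMSO and 100% = ciliumless bld1 mutant cells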); settings: OD600 absorbance, 2 days, at 10 µM, stronger effect = higher value
# [10] = measured here: cell density z-score
# [11] = measured here: nuclear c-Myc green intensity z-score
# [12] = measured here: nuclear pErk red intensity z-score, stronger effect = higher value
SMILES,cell count [1],inhibition [1],inhibition [2],nuclei count [2] [%],"z-score [3, 10]","z-score [3, 11]","z-score [3, 12]",inhibition [4],fluorescence slope [5],NADPH fluorescence slope [6],slope [7],outcome [8],inhibition [9]
CCCSc1nc(N2CCCC2)c2c(c1C#N)CC(C)(C)OC2,521,-7.7% (inactive),-153% (inactive),173,1.7,-1.87,-0.14,36.9% (inactive),-0.322 (inactive),4.6e-06 (inactive),0.00655 (inactive),inactive,9.15% (inactive)
Cc1cc2c(c(=O)n1Cc1cccnc1)C(c1ccccc1)C(C#N)=C(N)O2 (stereo not drawn),550,-28.8% (inactive),-50% (inactive),160,-0.164,-2.06,-1.42,-6.06% (inactive),-0.537 (inactive),-2.7e-05 (inactive),0.00757 (inactive),inactive,22.9% (inactive)
CC1(C)Cc2c(C#N)c(NCc3ccco3)nc(-c3ccco3)c2CO1,598,3.9% (inactive),-12.9% (inactive),178,0.978,-1.81,0.89,-6.86% (inactive),-0.29 (inactive),-9.7e-06 (inactive),0.00397 (inactive),active; weak signal in gallbladder and intestine,53.9% (active)
COc1ccc(-c2nn3c(C4CCCCC4)nnc3s2)cc1OC,580,-19.9% (inactive),-19.9% (inactive),159,-0.887,0.0164,0.338,-18.6% (inactive),-0.442 (inactive),-0.000143 (inactive),0.00441 (inactive),inactive,25.1% (inactive)
COc1cccc(C2/C(=C(\O)c3ccc4c(c3)OCCO4)C(=O)C(=O)N2CCN(C)C)c1 (stereo not drawn),509,-0.6% (inactive),-108% (inactive),138,1,-0.131,-0.387,17.5% (inactive),-0.546 (inactive),-3.2e-05 (inactive),0.00546 (inactive),inactive,-11.2% (inactive)
C=CCOn1c(=O)c(-c2cc3ccccc3o2)[n+]([O-])c2ccccc21,536,-1.4% (inactive),-41.6% (inactive),144,-0.342,0.414,-0.0488,-8.76% (inactive),-0.123 (inactive),1.7e-05 (inactive),0.00548 (inactive),inactive,18.3% (inactive)
CC1(C)Cc2c(c(N3CCOCC3)nc3snc(N)c23)CO1,554,-1.3% (inactive),-78.1% (inactive),140,0.144,-0.616,0.222,1.48% (inactive),-0.281 (inactive),-1.1e-05 (inactive),0.00566 (inactive),inactive,22.3% (inactive)
CCCOC(=O)CSC1=C(C#N)C(c2ccccc2OCC)C(C#N)C(=O)N1 (stereo not drawn),487,-1.9% (inactive),-37.3% (inactive),101,0.769,-0.531,1.5,7.48% (inactive),-0.499 (inactive),-0.000121 (inactive),0.00584 (inactive),inactive,-14.4% (inactive)
Cc1c(NC(=O)C(CC(=O)O)NCc2ccco2)c(=O)n(-c2ccccc2)n1C (stereo not drawn),357,-8% (inactive),-112% (inactive),164,-0.725,2.03,1.41,-5.26% (inactive),-0.44 (inactive),-0.000144 (inactive),0.00721 (inactive),inactive,-0.003% (inactive)
Cc1ccc(C2/C(=C(/O)c3ccc(OC(C)C)cc3)C(=O)C(=O)N2CCN2CCOCC2)cc1 (stereo not drawn),526,-2% (inactive),7.7% (inactive),166,0.417,1.31,0.598,-2.91% (inactive),-0.295 (inactive),1.7e-05 (inactive),0.00456 (inactive),inactive,2.83% (inactive)
O=S(=O)(c1ccccc1)N1CCC(N2CCCCCC2)CC1,360,-15.1% (inactive),-30.4% (inactive),107,-1.31,-0.622,0.193,-8.95% (inactive),-0.39 (inactive),2.7e-05 (inactive),0.00532 (inactive),inactive,32.5% (inactive)
Cc1nc2oc(C(=O)c3ccc(Br)cc3)c(N)c2c2c1COC(C)(C)C2,643,-7.3% (inactive),-142% (inactive),119,0.13,-0.803,-0.664,24.7% (inactive),-0.532 (inactive),-5.4e-05 (inactive),0.00462 (inactive),inactive,39.3% (inactive)
O=CN1CCN(C(=O)CN2C(=O)c3ccccc3C2=O)CC1,359,-7.2% (inactive),-43.3% (inactive),161,0.687,-0.0272,-1.29,11.4% (inactive),-0.452 (inactive),-0.000158 (inactive),0.00499 (inactive),inactive,15.5% (inactive)
Nc1nnnn1CC(=O)OCc1cccc(Br)c1,351,-7.3% (inactive),-43.6% (inactive),167,0.909,-0.848,1.13,1.42% (inactive),-0.446 (inactive),-0.000151 (inactive),0.00561 (inactive),inactive,-1.03% (inactive)
CCOC(=O)C1=C(CSc2nc3c(cc2C#N)CCC3)OC(N)=C(C#N)C1c1ccccc1 (stereo not drawn),514,-16.1% (inactive),-90.1% (inactive),118,-0.196,0.0665,-0.283,-0.674% (inactive),-0.426 (inactive),5.2e-06 (inactive),0.00558 (inactive),inactive,5.98% (inactive)
CCOC(=O)C1=C(c2ccccc2)NC(SCC(=O)Nc2ccccc2C)=C(C#N)C1c1ccco1 (stereo not drawn),433,-4.2% (inactive),-136% (inactive),166,-0.18,-0.317,-0.0556,-0.159% (inactive),-0.408 (inactive),-6.1e-05 (inactive),0.0072 (inactive),inactive,0.63% (inactive)
COc1ccc(N2C(=O)CN=C2Nc2nc(C)cc(C)n2)cc1,570,-16.6% (inactive),-179% (inactive),144,1.15,-0.727,0.0405,1.98% (inactive),-0.509 (inactive),-6.2e-05 (inactive),0.00444 (inactive),inactive,0.296% (inactive)
COc1cccc(-c2nn3c(-c4ccco4)nnc3s2)c1,611,-8.6% (inactive),16.8% (inactive),155,0.808,-0.226,-0.00224,2.92% (inactive),-0.406 (inactive),-0.000142 (inactive),0.00559 (inactive),inactive,-2.32% (inactive)
COc1ccc(C2=Nn3c(nnc3-c3ccccn3)SC2)cc1,635,-4.7% (inactive),-43.3% (inactive),169,0.562,0.488,-0.686,-4.27% (inactive),-0.427 (inactive),-0.00018 (inactive),0.0069 (inactive),inactive,2.53% (inactive)
Cc1occc1C(=O)OCC(=O)Nc1ccc(F)cc1,527,-1.1% (inactive),-31.2% (inactive),113,-1.12,-1.15,1.8,29.3% (inactive),-0.56 (inactive),-4.4e-05 (inactive),0.00567 (inactive),inactive,1.09% (inactive)
Cc1ccc2c(=O)c(CN(C)C3CCN(C)CC3)c(C)[nH]c2c1C,498,-21.3% (inactive),-40.5% (inactive),142,0.488,0.313,-0.364,1.12% (inactive),-0.491 (inactive),-4.5e-05 (inactive),0.00468 (inactive),inactive,1.23% (inactive)
COc1ccc(C(C)=O)cc1CSCCC(=O)O,513,-1.6% (inactive),-82.1% (inactive),175,1.45,-1.72,-4.2,-5.26% (inactive),-0.349 (inactive),1.8e-05 (inactive),0.00434 (inactive),inactive,0.764% (inactive)
O=C(Nc1ccc(Cl)cn1)C1CCCN1S(=O)(=O)c1ccccc1 (stereo not drawn),365,4.7% (inactive),-101% (inactive),154,2.19,0.087,-0.0829,11.3% (inactive),-0.415 (inactive),-4e-05 (inactive),0.00596 (inactive),inactive,-3.35% (inactive)
COc1ccc(/C=N/n2cncn2)cc1COc1ccc(NC(C)=O)cc1,307,-11.9% (inactive),-81.9% (inactive),99.2,1.57,0.491,-0.528,24.3% (inactive),-0.402 (inactive),3.3e-05 (inactive),0.00513 (inactive),inactive,-6.96% (inactive)
CCc1[nH]nc2c1C(c1ccc(Br)s1)C(C#N)=C(N)O2 (stereo not drawn),504,-7.7% (inactive),-85.9% (inactive),152,-0.154,1.13,-0.858,-8.27% (inactive),-0.312 (inactive),1.7e-05 (inactive),0.00536 (inactive),inactive,15.9% (inactive)
Cc1ccc2[nH]c3c(N4CCCCCC4)ncnc3c2c1,377,-11.4% (inactive),-85.7% (inactive),159,1.13,-0.284,-0.123,-3.5% (inactive),-0.44 (inactive),-0.000151 (inactive),0.00355 (inactive),inactive,-9.6% (inactive)
